Laboratory results reported in ChEMBL document CHEMBL1765057, “Pyrazolo[4,3-d]pyrimidine bioisostere of roscovitine: evaluation of a novel selective inhibitor of cyclin-dependent kinases with antiproliferative activity” (J Med Chem, 2011).
The source made the active and inactive calls. The calls are words filed in the database; no cut-off is given here.

Experiments:
RPMI-8226 [1] = assay: Cytotoxicity against human RPMI8226 cells after 72 hrs by fluoroskan ascent microplate reader analysis; type: functional, cell-based; details: RPMI-8226, 72 h
Method in brief: (§1)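 Cells were grown in DMEM with 10% FCS and 4 mM glutamine at 37 °C under CO2, then plated at densities suited to each line. Compounds were added as 3-fold dilutions in triplicate for 72 h.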

CCRF-CEM = assay: Cytotoxicity against human CEM cells after 72 hrs by fluoroskan ascent microplate reader analysis; type: functional, cell-based; method in brief: as §1
HeLa = assay: Cytotoxicity against human HeLa cells after 72 hrs by fluoroskan ascent microplate reader analysis; type: functional, cell-based; method in brief: as §1
[2] = target: CDK9/cyclin T1 (Homo sapiens) (UniProt O60563+P50750); assay: Inhibition of human recombinant CDK9/cyclin T1 at 10 uM; type: protein-complex assay
[3] = target: Ribosomal protein S6 kinase alpha-5 (Homo sapiens) (UniProt O75582); assay: Inhibition of human recombinant MSK1 at 10 uM
Ribosomal protein S6 kinase alpha-5 (Homo sapiens), sequence (O75582 whole entry, looked up): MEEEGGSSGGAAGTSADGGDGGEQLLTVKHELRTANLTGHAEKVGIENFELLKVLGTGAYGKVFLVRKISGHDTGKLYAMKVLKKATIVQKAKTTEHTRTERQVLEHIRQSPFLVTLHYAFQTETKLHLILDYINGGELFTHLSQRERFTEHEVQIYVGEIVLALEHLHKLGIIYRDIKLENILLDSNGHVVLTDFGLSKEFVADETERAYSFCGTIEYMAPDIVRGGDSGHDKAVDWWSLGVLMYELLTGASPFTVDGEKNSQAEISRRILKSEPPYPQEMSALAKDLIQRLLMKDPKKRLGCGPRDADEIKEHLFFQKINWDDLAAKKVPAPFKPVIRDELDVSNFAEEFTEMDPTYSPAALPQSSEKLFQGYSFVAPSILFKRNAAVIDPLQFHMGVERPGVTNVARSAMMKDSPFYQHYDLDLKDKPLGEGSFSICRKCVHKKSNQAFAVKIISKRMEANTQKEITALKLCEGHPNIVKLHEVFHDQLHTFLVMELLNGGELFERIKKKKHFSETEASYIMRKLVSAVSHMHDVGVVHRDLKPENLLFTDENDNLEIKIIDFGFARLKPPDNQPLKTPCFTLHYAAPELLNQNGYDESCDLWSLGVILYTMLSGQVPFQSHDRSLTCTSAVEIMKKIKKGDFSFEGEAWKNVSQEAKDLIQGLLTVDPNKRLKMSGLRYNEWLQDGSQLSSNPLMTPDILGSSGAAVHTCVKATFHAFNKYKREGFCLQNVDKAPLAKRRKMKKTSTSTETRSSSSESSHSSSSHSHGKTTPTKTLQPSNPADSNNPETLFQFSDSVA

[4] = target: T1, Retinoblastoma-associated protein (Homo sapiens) (UniProt P06400); assay: Inhibition of retinoblastoma protein phosphorylation at Ser249/Thr252, Ser807/811, Ser780, and Ser795 in human MCF7 cells after 24 hrs by immunoblotting; type: cell-based
T1 sequence (whole entry): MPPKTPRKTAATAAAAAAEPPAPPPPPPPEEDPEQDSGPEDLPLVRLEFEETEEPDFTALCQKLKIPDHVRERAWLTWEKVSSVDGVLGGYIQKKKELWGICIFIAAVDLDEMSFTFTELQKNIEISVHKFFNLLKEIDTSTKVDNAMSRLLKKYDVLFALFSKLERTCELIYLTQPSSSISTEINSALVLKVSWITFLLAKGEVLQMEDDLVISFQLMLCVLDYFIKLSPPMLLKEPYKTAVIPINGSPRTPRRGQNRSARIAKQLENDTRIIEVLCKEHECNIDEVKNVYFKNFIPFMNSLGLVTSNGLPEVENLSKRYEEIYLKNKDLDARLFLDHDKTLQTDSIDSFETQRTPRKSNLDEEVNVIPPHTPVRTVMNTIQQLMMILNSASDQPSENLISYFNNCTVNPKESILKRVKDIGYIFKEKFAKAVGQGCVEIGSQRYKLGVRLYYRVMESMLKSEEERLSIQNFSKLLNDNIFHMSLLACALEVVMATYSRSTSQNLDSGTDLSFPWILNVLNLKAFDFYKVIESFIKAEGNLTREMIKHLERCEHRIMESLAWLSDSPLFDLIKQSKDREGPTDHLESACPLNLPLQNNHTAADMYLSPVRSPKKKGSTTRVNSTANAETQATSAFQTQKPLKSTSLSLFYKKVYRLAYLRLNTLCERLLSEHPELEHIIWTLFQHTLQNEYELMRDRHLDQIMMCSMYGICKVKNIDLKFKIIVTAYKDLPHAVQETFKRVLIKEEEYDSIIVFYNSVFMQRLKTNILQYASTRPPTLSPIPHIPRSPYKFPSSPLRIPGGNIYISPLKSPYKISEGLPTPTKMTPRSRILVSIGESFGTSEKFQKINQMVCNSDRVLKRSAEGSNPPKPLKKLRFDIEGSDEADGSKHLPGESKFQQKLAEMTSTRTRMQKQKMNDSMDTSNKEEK
Method in brief: (§2)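 Asynchronous, exponentially growing MCF-7 cells were exposed 24 h to a range of concentrations. Total lysates were made in Laemmli buffer, run on SDS-PAGE and blotted to nitrocellulose. Membranes were probed overnight at 4 °C with specific or phosphospecific antibodies (pRb S249/T252, S780, S795, S807/811), with tubulin as loading control and ECL detection.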

[5] = target: T1, Retinoblastoma-associated protein (Homo sapiens); assay: Inhibition of retinoblastoma protein in human MCF7 cells assessed as reduction of cyclin D1 level at 2.5 to 40 uM after 24 hrs by immunoblotting; type: cell-based; method in brief: as §2
RPMI-8226 [6] = assay: Cell cycle arrest in human RPMI8226 cells assessed as accumulation at G2/M phase after 24 hrs using propidium iodide and BrdU staining by flow cytometry; type: functional, cell-based
Method in brief: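 Asynchronously growing RPMI-8226 multiple myeloma cells were exposed for 24 h. Cells were double-stained with propidium iodide and BrdU and analysed by flow cytometry for G1, S, G2/M and BrdU-positive fractions. The subG1 population was taken as indicative of apoptosis.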

MCF7 = assay: Cell cycle arrest in human MCF7 cells assessed as accumulation at G1 phase after 24 hrs using propidium iodide and BrdU staining by flow cytometry; type: functional, cell-based
Method in brief: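 Subconfluent cells treated 24 h at varying concentrations, pulsed with 10 μM BrdU for 30 min at 37 °C, then trypsinized, fixed in ice-cold 70% ethanol and DNA denatured in 2 M HCl. After staining with fluorescein anti-BrdU (1:50), propidium iodide (0.1 mg/mL) and RNase A (0.5 mg/mL), cells were read by flow cytometry with a 488 nm laser.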

U-266 = assay: Induction of apoptosis in human U266 cells at 10 uM after 24 hrs; type: functional, cell-based
RPMI-8226 [7] = assay: Induction of apoptosis in human RPMI8226 cells assessed as increase in caspase3 activation after 24 hrs by immunoblot analysis; type: functional, cell-based
RPMI-8226 [8] = assay: Induction of apoptosis in human RPMI8226 cells assessed as down-regulation of Mcl-1 after 24 hrs by immunoblot analysis; type: functional, cell-based
Method in brief: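 RPMI-8226 cells were treated continuously for 24 h, and total lysates were made in Laemmli buffer, run on SDS-PAGE and blotted to nitrocellulose. Loading was checked with Ponceau-S. Membranes were blocked in milk or BSA, probed overnight at 4 °C with antibodies to PARP, caspase-3 and Mcl-1, then peroxidase secondary (1:2000), with ECL detection.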

[9] = target: Cellular tumor antigen p53 (Homo sapiens) (UniProt P04637); assay: Induction of p53-dependent transcriptional activity in human MCF7 cells assessed as increase of p21 WAF1 level at 10 uM after 24 hrs by immunofluorescence assay; type: cell-based; details: in the assay text read “by immunoblotting analysis” for “by immunofluorescence assay”
Cellular tumor antigen p53 (Homo sapiens), sequence (P04637 whole entry, looked up): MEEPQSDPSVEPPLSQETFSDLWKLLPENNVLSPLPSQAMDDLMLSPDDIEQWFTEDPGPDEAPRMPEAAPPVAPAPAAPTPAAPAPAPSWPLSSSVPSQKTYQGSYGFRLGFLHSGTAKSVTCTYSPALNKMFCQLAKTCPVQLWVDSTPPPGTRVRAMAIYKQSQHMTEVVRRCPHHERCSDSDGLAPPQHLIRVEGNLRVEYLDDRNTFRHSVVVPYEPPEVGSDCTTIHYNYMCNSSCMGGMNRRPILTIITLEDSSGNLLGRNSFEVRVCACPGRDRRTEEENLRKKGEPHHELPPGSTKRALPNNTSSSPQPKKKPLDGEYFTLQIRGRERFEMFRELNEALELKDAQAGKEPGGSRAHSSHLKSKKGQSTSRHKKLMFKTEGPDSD
Method in brief: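 MCF-7 cells were exposed 24 h to 10 μM. Total lysates were made in Laemmli buffer, run on SDS-PAGE and blotted to nitrocellulose, then probed with antibodies to p53, p21WAF1 and Mdm-2, with peroxidase secondary and ECL detection.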

[10] = target: Cyclin-dependent kinase 5/CDK5 activator 1 (Homo sapiens) (UniProt Q00535+Q15078); details: at 10 µM
Cyclin-dependent kinase 5/CDK5 activator 1 (Homo sapiens), sequence (Q00535 whole entry): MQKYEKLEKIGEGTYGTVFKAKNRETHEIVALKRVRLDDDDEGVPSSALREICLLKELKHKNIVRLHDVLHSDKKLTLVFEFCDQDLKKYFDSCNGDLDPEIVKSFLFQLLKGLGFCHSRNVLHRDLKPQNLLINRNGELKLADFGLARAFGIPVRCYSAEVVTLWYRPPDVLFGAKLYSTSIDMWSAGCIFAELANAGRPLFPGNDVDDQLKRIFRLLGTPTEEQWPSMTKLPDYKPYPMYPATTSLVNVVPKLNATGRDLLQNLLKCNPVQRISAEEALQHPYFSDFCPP
Cyclin-dependent kinase 5/CDK5 activator 1 (Homo sapiens), sequence (Q15078 99-307 partner limits assumed): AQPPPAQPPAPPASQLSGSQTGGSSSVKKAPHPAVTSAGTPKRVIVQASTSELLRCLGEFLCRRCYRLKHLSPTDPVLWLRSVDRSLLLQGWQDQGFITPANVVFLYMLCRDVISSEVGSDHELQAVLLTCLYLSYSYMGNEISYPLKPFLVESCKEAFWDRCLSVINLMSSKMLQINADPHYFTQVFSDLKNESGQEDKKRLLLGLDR

inhibition [2]: 90%
inhibition [3]: 39%
inhibition [4]: Dose-dependent effect
inhibition [5]: Active
Activity [9]: Active
inhibition [10]: 95%
SMILES: CC[C@H](CO)Nc1nc(NCc2ccccc2)c2[nH]nc(C(C)C)c2n1
IC50 (RPMI-8226 [1]): 3.6 µM
IC50 (CCRF-CEM): 3.8 µM
IC50 (HeLa): 6.9 µM
Activity (RPMI-8226 [6]): Active
Activity (MCF7): inactive
Activity (U-266): Active
Activity (RPMI-8226 [7]): Active
Activity (RPMI-8226 [8]): Active
